Results as given in ChEMBL document CHEMBL4390648, “Chemical synthesis, crystal structure, versatile evaluation of their biological activities and molecular simulations of novel pyrithiobac derivatives” (Eur J Med Chem, 2019).
Values after ≈ are worked out from the molar mass of the structure shown. Active and inactive are the calls of the source. The calls are words filed in the database; no cut-off is given here.

Legend:
[1] = test system: Botryosphaeria berengeriana; assay: Antifungal activity against Physalospora pyricola assessed as reduction in growth at 50 mg/l by mycelium growth rate method relative to control; format: functional
Outline: (§1)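 Mycelium growth rate method against S. sclerotiorum, P. capsici, P. piricola, R. cerealis, W. anthracnose and R. bakanae. Each compound tested at 50 mg/L, with chlorothalonil and PTB as controls. Relative inhibitory ratio (%) calculated from mycelial growth.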

Candida albicans [2] = assay: Antifungal activity against Candida albicans SC5314 grown in RPMI 1640 medium incubated for 24 hrs by microdilution method; format: functional; conditions: SC5314, 24 h
Outline: (§2)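 C. albicans standard strain SC5314 and clinical isolates g5 and 17# tested by broth microdilution in YNB or RPMI 1640 medium. Plates incubated at 35 °C for up to 72 h, with visual readings taken at 24 h. MIC taken as the lowest concentration preventing visible growth.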

Phytophthora capsici = assay: Antifungal activity against Phytophthora capsici assessed as reduction in growth at 50 mg/l by mycelium growth rate method relative to control; format: functional; outline: as §1
[3] = test system: Brassica rapa subsp. oleifera; assay: Herbicidal activity against Brassica campestris L assessed as inhibition of rape root growth at 10 mg/l root growth incubated for 48 hrs relative to control; format: functional
Outline: (§3)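 Rape seeds soaked in distilled water for 4 h, then placed on filter paper wetted with inhibitor solution, 15 seeds per 6-cm dish. Germinated in the dark at 28 °C for 48 h. Mean length of 10 roots per plate measured.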

[4] = test system: Brassica rapa subsp. oleifera; assay: Herbicidal activity against Brassica campestris L assessed as inhibition of rape root growth at 100 mg/l root growth incubated for 48 hrs relative to control; format: functional; outline: as §3
Candida albicans [5] = assay: Antifungal activity against Candida albicans isolate 17 grown in YNB medium incubated for 24 hrs by microdilution method; format: functional; conditions: isolate 17, 24 h; outline: as §2
Candida albicans [6] = assay: Inhibition of Candida albicans AHAS catalytic subunit at 100 uM using pyruvate as substrate measured after 30 mins by colorimetric method relative to control
Outline: (§4)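 Colorimetric assay in 50 mM potassium phosphate pH 7.0 with 50 mM pyruvate, 1 mM thiamine diphosphate, 10 mM MgCl2 and 10 μM FAD. Incubated 30 min at 37 °C for plant AHAS and 30 °C for fungal AHAS. Acetolactate formed was then quantified.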

Ceratobasidium cereale = assay: Antifungal activity against Rhizoctonia cerealis assessed as reduction in growth at 50 mg/l by mycelium growth rate method relative to control; format: functional; outline: as §1
Candida albicans [7] = assay: Antifungal activity against Candida albicans isolate g5 grown in YNB medium incubated for 24 hrs by microdilution method; format: functional; conditions: isolate g5, 24 h; outline: as §2
Colletotrichum = assay: Antifungal activity against Colletotrichum (W. anthracnose) assessed as reduction in growth at 50 mg/l by mycelium growth rate method relative to control; format: functional; outline: as §1
Candida albicans [8] = assay: Antifungal activity against Candida albicans isolate 17 grown in RPMI 1640 medium incubated for 24 hrs by microdilution method; format: functional; conditions: isolate 17, 24 h; outline: as §2
Fusarium fujikuroi = assay: Antifungal activity against Gibberella fujikuroi assessed as reduction in growth at 50 mg/l by mycelium growth rate method relative to control; format: functional; outline: as §1
Candida albicans [9] = assay: Antifungal activity against Candida albicans SC5314 grown in YNB medium incubated for 24 hrs by microdilution method; format: functional; conditions: SC5314, 24 h; outline: as §2
Mythimna separata = assay: Insecticidal activity against Mythimna separata assessed as larval mortality at 600 mg/l by leaf-dip method; format: functional
Candida albicans [10] = assay: Inhibition of Candida albicans AHAS catalytic subunit at 10 uM using pyruvate as substrate measured after 30 mins by colorimetric method relative to control; outline: as §4
Arabidopsis thaliana [11] = assay: Inhibition of Arabidopsis thaliana AHAS catalytic subunit using pyruvate as substrate at 10 uM measured after 30 mins by colorimetric method relative to control; outline: as §4
Tobacco mosaic virus [12] = assay: Antiviral activity against Tobacco mosaic virus inoculated in Nicotiana tabacum leaves assessed as passivation by measuring local lesion numbers at 100 mg/l pre-incubated with virus for 30 mins followed by inoculation and measured up to 4 days; format: functional
Outline: (§5)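 Passivation assay: TMV mixed with an equal volume of compound solution for 30 min, then rubbed onto the left half of N. tabacum L. leaves. The right half received virus mixed with solvent as control. Local lesions counted 3–4 days after inoculation. Compounds tested at 500 or 100 mg/L.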

Candida albicans [13] = assay: Antifungal activity against Candida albicans isolate g5 grown in RPMI 1640 medium incubated for 24 hrs by microdilution method; format: functional; conditions: isolate g5, 24 h; outline: as §2
Tobacco mosaic virus [14] = assay: Antiviral activity against Tobacco mosaic virus inoculated in Nicotiana tabacum leaves assessed as passivation by measuring local lesion numbers at 500 mg/l pre-incubated with virus for 30 mins followed by inoculation and measured up to 4 days; format: functional; outline: as §5
[15] = test system: Severe acute respiratory syndrome-related coronavirus; assay: Inhibition of SARS coronavirus M protease using AVLQSGFRKK as substrate at 20 uM by FRET assay relative to control
Outline: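 Purified SARS-CoV Mpro assayed by FRET. Protein, compound and substrate were preheated at 37 °C and oscillated. Fluorescence (ex 320/em 405 nm) was read every 5 s for 200 reads.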

Sclerotinia sclerotiorum = assay: Antifungal activity against Sclerotinia sclerotiorum assessed as reduction in growth at 50 mg/l by mycelium growth rate method relative to control; format: functional; outline: as §1
Arabidopsis thaliana [16] = assay: Inhibition of Arabidopsis thaliana AHAS catalytic subunit using pyruvate as substrate at 100 uM measured after 30 mins by colorimetric method relative to control; outline: as §4

COc1nc(OC)nc(Sc2cccc(Cl)c2C#N)n1 was tested, and the inhibition at 50 µg/mL [1] was 51.6%, the MIC (Candida albicans [2]) was greater than 100 µg/mL and the inhibition at 50 µg/mL (Phytophthora capsici) was 33.3%. For the same compound, the “inhibition (INH)” value [3] was 0%, the “inhibition (INH)” value [4] was 17.4% and the MIC (Candida albicans [5]) was greater than 100 µg/mL. The inhibition (Candida albicans [6]) was 59.5%, the inhibition at 50 µg/mL (Ceratobasidium cereale) was 27.4% and the MIC (Candida albicans [7]) was greater than 100 µg/mL. For the same compound, the inhibition at 50 µg/mL (Colletotrichum) was 40.5%, the MIC (Candida albicans [8]) was greater than 100 µg/mL and the inhibition at 50 µg/mL (Fusarium fujikuroi) was 21.2%. It also gave an MIC (Candida albicans [9]) greater than 100 µg/mL, a mortality at 600 µg/mL (Mythimna separata) of 5% and an inhibition (Candida albicans [10]) of 38.9%. The inhibition (Arabidopsis thaliana [11]) was 19.8%, the inhibition (Tobacco mosaic virus [12]) was “inactive” and the MIC (Candida albicans [13]) was greater than 100 µg/mL. For the same compound, the inhibition at 500 µg/mL (Tobacco mosaic virus [14]) was 0%, the inhibition [15] was 76.6% and the inhibition at 50 µg/mL (Sclerotinia sclerotiorum) was 50%. It also gave an inhibition (Arabidopsis thaliana [16]) of 79.3%.
For COc1cc(OC)nc(Sc2ccc(C#N)c(C(F)(F)F)c2)n1, the MIC (Candida albicans [2]) was greater than 100 µg/mL, the “inhibition (INH)” value [3] was 4.7% and the “inhibition (INH)” value [4] was 33.5%. It also gave an MIC (Candida albicans [5]) greater than 100 µg/mL, an inhibition (Candida albicans [6]) of 51.4% and an MIC (Candida albicans [7]) greater than 100 µg/mL. The MIC (Candida albicans [8]) was greater than 100 µg/mL, the MIC (Candida albicans [9]) was greater than 100 µg/mL and the inhibition (Candida albicans [10]) was 18.6%. The inhibition (Arabidopsis thaliana [11]) was 51.2%, the MIC (Candida albicans [13]) was greater than 100 µg/mL and the inhibition [15] was 85%. The inhibition (Arabidopsis thaliana [16]) was 86.2%.
For COc1cc(OC)nc(Sc2ccc(C(=O)O)cc2C(=O)O)n1, the MIC (Candida albicans [2]) was greater than 100 µg/mL, the “inhibition (INH)” value [3] was 0% and the “inhibition (INH)” value [4] was 0%. For the same compound, the MIC (Candida albicans [5]) was greater than 100 µg/mL, the inhibition (Candida albicans [6]) was 24% and the MIC (Candida albicans [7]) was greater than 100 µg/mL. For the same compound, the MIC (Candida albicans [8]) was greater than 100 µg/mL, the MIC (Candida albicans [9]) was greater than 100 µg/mL and the inhibition (Candida albicans [10]) was 8%. For the same compound, the inhibition (Arabidopsis thaliana [11]) was 5%, the MIC (Candida albicans [13]) was greater than 100 µg/mL and the inhibition [15] was 0%. The inhibition (Arabidopsis thaliana [16]) was 20%.
With COc1nc(OC)nc(Sc2ccc(C#N)cc2C(F)(F)F)n1 the MIC (Candida albicans [2]) was greater than 100 µg/mL, the “inhibition (INH)” value [3] was 0% and the “inhibition (INH)” value [4] was 5%. It also gave an MIC (Candida albicans [5]) greater than 100 µg/mL, an inhibition (Candida albicans [6]) of 22% and an MIC (Candida albicans [7]) greater than 100 µg/mL. It also gave an MIC (Candida albicans [8]) greater than 100 µg/mL, an MIC (Candida albicans [9]) greater than 100 µg/mL and an inhibition (Candida albicans [10]) of 10.5%. It also gave an inhibition (Arabidopsis thaliana [11]) of 0%, an MIC (Candida albicans [13]) greater than 100 µg/mL and an inhibition [15] of 18%. It also gave an inhibition (Arabidopsis thaliana [16]) of 10%.
COc1nc(OC)nc(Sc2ccc(C#N)cc2F)n1 gave an inhibition at 50 µg/mL [1] of 54.7%, an MIC (Candida albicans [2]) of 100 µg/mL (≈ 342 µM) and an inhibition at 50 µg/mL (Phytophthora capsici) of 16.7%. For the same compound, the “inhibition (INH)” value [3] was 41.8%, the “inhibition (INH)” value [4] was 54.2% and the MIC (Candida albicans [5]) was 6.25 µg/mL (≈ 21.4 µM). It also gave an inhibition (Candida albicans [6]) of 85.4%, an inhibition at 50 µg/mL (Ceratobasidium cereale) of 58.3% and an MIC (Candida albicans [7]) of 12.5 µg/mL (≈ 42.8 µM). It also gave an inhibition at 50 µg/mL (Colletotrichum) of 23.8%, an MIC (Candida albicans [8]) of 100 µg/mL (≈ 342 µM) and an inhibition at 50 µg/mL (Fusarium fujikuroi) of 27.3%. It also gave an MIC (Candida albicans [9]) of 6.25 µg/mL (≈ 21.4 µM), a mortality at 600 µg/mL (Mythimna separata) of 0% and an inhibition (Candida albicans [10]) of 55.7%. The inhibition (Arabidopsis thaliana [11]) was 42.9%, the inhibition (Tobacco mosaic virus [12]) was “inactive” and the MIC (Candida albicans [13]) was 100 µg/mL (≈ 342 µM). For the same compound, the inhibition at 500 µg/mL (Tobacco mosaic virus [14]) was 0%, the inhibition [15] was 49.7% and the inhibition at 50 µg/mL (Sclerotinia sclerotiorum) was 13.9%. It also gave an inhibition (Arabidopsis thaliana [16]) of 63.3%.
COc1cc(OC)nc(Sc2ccc(C(F)(F)F)cc2C#N)n1 was tested, and the MIC (Candida albicans [2]) was greater than 100 µg/mL, the “inhibition (INH)” value [3] was 0% and the “inhibition (INH)” value [4] was 25.8%. The MIC (Candida albicans [5]) was greater than 100 µg/mL, the inhibition (Candida albicans [6]) was 25% and the MIC (Candida albicans [7]) was greater than 100 µg/mL. The MIC (Candida albicans [8]) was greater than 100 µg/mL, the MIC (Candida albicans [9]) was greater than 100 µg/mL and the inhibition (Candida albicans [10]) was 3.6%. It also gave an inhibition (Arabidopsis thaliana [11]) of 28.2%, an MIC (Candida albicans [13]) greater than 100 µg/mL and an inhibition [15] of 0%. For the same compound, the inhibition (Arabidopsis thaliana [16]) was 72.3%.
With CCOc1ccccc1OS(=O)(=O)NC(=O)Nc1nc(OC)cc(OC)n1 [ETHOXYSULFURON] the MIC (Candida albicans [2]) was 25 µg/mL (≈ 62.8 µM), the MIC (Candida albicans [5]) was 0.39 µg/mL (≈ 0.979 µM) and the inhibition (Candida albicans [6]) was 98.7%. The MIC (Candida albicans [7]) was 0.39 µg/mL (≈ 0.979 µM), the MIC (Candida albicans [8]) was 50 µg/mL (≈ 126 µM) and the MIC (Candida albicans [9]) was 0.39 µg/mL (≈ 0.979 µM). It also gave an inhibition (Candida albicans [10]) of 96.8% and an MIC (Candida albicans [13]) of 25 µg/mL (≈ 62.8 µM).
